Measured values taken from article PMC3308013 (Journal of Immunology (Baltimore, Md. : 1950), 2011).
Where no end group is shown, it is not given here.

Each sequence was assayed against H-2 Kb (Mus musculus, UniProt P01901) (assay: MHC peptide binding competition assay, purified H-2 Kb).
Sequence of H-2 Kb (P01901 22-369): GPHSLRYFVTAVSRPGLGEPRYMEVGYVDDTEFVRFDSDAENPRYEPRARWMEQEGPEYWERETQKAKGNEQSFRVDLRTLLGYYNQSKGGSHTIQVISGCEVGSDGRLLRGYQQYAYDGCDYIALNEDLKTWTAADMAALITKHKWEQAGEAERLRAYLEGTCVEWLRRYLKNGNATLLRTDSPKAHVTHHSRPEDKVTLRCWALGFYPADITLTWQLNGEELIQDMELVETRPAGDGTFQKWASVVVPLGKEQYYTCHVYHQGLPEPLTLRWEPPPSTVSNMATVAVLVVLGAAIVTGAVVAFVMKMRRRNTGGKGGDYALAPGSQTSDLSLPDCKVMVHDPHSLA
Sequence of H-2 Kb (P61769 21-119 partner): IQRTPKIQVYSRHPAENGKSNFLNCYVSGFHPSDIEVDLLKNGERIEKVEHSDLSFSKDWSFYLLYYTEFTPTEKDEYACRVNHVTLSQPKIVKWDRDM

Sequence | IC50
GAINFINL [GAINFINL] | 6.2 nM
YRFLFAFL [YRFLFAFL] | 5.4 nM
LGYAYINS [LGYAYINS] | 10 nM
SFYRFLFA [SFYRFLFA] | 64 nM
QTFDFGRL [QTFDFGRL] | 2.1 nM
INNTFLHL [INNTFLHL] | 2 nM

These sequences were tested against H-2 Db (Mus musculus, UniProt P01899) (assay: MHC peptide binding competition assay, purified H-2 Db).
Sequence of H-2 Db (P01899 25-362): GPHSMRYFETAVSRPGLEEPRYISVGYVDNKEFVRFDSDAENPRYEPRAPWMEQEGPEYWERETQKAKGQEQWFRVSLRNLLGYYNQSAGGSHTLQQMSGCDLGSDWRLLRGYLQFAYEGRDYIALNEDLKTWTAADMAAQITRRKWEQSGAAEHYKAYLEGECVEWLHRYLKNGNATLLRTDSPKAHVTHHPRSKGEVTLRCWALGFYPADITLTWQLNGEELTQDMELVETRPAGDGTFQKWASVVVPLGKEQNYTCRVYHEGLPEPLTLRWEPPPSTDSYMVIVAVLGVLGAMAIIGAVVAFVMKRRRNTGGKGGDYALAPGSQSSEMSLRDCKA
Sequence of H-2 Db (P61769 21-119, further chain): as the sequence (P61769 21-119 partner) above
Procedure, shortened: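 Peptides radiolabelled by chloramine T; 1–10 nM label co-incubated at room temperature for 2 d with 1 μM to 1 nM purified H-2 Db, 1–3 μM human β2-microglobulin and protease inhibitors. Complexes captured on 28-14-8s Ab-coated plates; bound cpm counted. Test peptide at six concentrations over a 100,000-fold range, ≥3 independent assays; IC50 = concentration giving 50% inhibition of label binding.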

Sequence | IC50
FGLLNYALV [FGLLNYALV] | 1 nM
FLPRLGTEL [FLPRLGTEL] | 3050 nM
LAVVLWSLL [LAVVLWSLL] | 2780 nM
AVCINNTFL [AVCINNTFL] | 450 nM
YQPLLSNTL [YQPLLSNTL] | 5150 nM
WMKMNQTLL [WMKMNQTLL] | 131 nM
SARMLGDVM [SARMLGDVM] | 9210 nM
FAFVNAAHA [FAFVNAAHA] | 4.9 nM
GAMRAVVPI [GAMRAVVPI] | 499 nM
AAIENYVRF [AAIENYVRF] | 38 nM
YSVENVGLL [YSVENVGLL] | 1.9 nM
